Values after ≈ are worked out from the molar mass of the structure shown. Values joined by “and” are separate entries in the source; they are usually repeats but may differ in a detail not shown here. Equal values may be shown once. Read-outs that look alike come from different tables or passages of the source. One block for each molecule: values may come before it.
How the values were obtained:
[1] = test system: P. falciparum (NF54 drug-sensitive strain); assay: [3H]-hypoxanthine incorporation assay, asexual blood-stage parasites; assay type: cell-based; conditions: Plasmodium falciparum, NF54, 72 h
[2] = test system: P. falciparum 3D7 strain; assay: In vitro parasite reduction ratio; assay type: cell-based, Plasmodium falciparum; conditions: 10× IC50
[3] = test system: P. falciparum NF54 strain; assay: Erythrocytic IC50 speed and stage specificity assays; assay type: cell-based, Plasmodium falciparum
[4] = test system: P. berghei; assay: P. berghei mouse efficacy model; assay type: in vivo, Plasmodium berghei
[5] = test system: drug-sensitive 3D7 P. falciparum strain; assay: P. falciparum humanized SCID mouse efficacy model; assay type: in vivo, Plasmodium falciparum; conditions: once daily oral for four consecutive days
Method in brief: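 Humanized SCID mice were infected with P. falciparum 3D7. From day 3 after infection, test compound was given orally once daily for 4 days, one mouse per dose level. Blood parasitemia was measured by flow cytometry and ED90 was read at day 7. Whole-blood drug levels were sampled 0–23 h after the first dose (LLOQ 1 ng/mL).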

[6] = test system: P. falciparum; assay: PKPD; assay type: in vivo, Plasmodium falciparum
Method in brief: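 A direct-effect composite Emax PKPD model was fitted to humanized SCID mouse P. falciparum efficacy data, allowing for change in kill rate at higher doses. Inputs were modeled blood concentrations from individual-mouse whole-blood PK after once-daily oral dosing for 4 days. The model gave MIC, EC50/EC90 for kill rate and predicted parasitemia after 4 days.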

[7] = test system: P. falciparum late-stage gametocytes (stages IV and V); assay: Gametocyte viability assay; assay type: cell-based; conditions: Plasmodium falciparum, read-out: IC50, gametocyte viability (pLDH)
[8] = test system: P. falciparum early-stage (stages I to III) gametocytes expressing luciferase; assay: Gametocyte viability assay; assay type: cell-based, Plasmodium falciparum
[9] = test system: P. falciparum late-stage (stages IV and V) gametocytes expressing luciferase; assay: Gametocyte viability assay; assay type: cell-based, Plasmodium falciparum
[10] = test system: P. falciparum stage V gametocytes; assay: Male gamete formation; assay type: cell-based; conditions: Plasmodium falciparum, 24 h, read-out: potency, inhibition of exflagellation
[11] = test system: P. falciparum stage V gametocytes (oocysts in mosquito midgut); assay: Indirect standard membrane-feeding assay; assay type: cell-based; conditions: Plasmodium falciparum, 24 h, read-out: inhibition of oocyst formation (potency)
[12] = test system: P. falciparum stage V gametocytes (oocysts in mosquito midgut); assay: Direct standard membrane-feeding assay; assay type: cell-based; conditions: Plasmodium falciparum, read-out: inhibition of the formation of oocysts
[13] = test system: P. berghei; assay: Mouse-to-mouse transmission model; assay type: in vivo, Plasmodium berghei; conditions: 2 mg/kg oral; compared to 6.1 days in control mice
Method in brief: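 Female TO mice (6–8 weeks) were infected i.p. with P. berghei clone 507cl1. On day 9, after exflagellation was confirmed, each received one 2 mg/kg oral gavage dose; controls were atovaquone 0.3 mg/kg and sulfadiazine 8.4 mg/kg i.p. Mosquitoes fed, then at day 21 bit naive mice for 20 min. Smears on days 4–10 set patency. Duplicates were combined by generalized linear mixed model against no-drug control.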

[14] = test system: P. cynomolgi liver-stage parasites; assay: P. cynomolgi liver-stage assay, IC99; assay type: cell-based, Plasmodium cynomolgi
[15] = Plasma concentrations in the prophylactic monkey study; assay type: in vivo, Macaca mulatta; conditions: po, 20 mg/kg
[16] = Plasma concentrations in the radical cure monkey study; assay type: in vivo, Macaca mulatta
[17] = Protein binding and blood-to-plasma partitioning; assay type: in vitro ADME
[18] = test system: P. berghei-infected HepG2 liver cells; assay: P. berghei liver-stage phenotyping in HepG2 cells; assay type: cell-based, Plasmodium berghei; conditions: 460 nM, 2 to 8 hours after infection
Method in brief: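 Extracellular sporozoites were washed off at 2 h, then cells were exposed to 460 nM test compound or DMSO vehicle. Cells were fixed 8 h after invasion, immunolabeled and imaged by confocal microscopy.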

[19] = test system: P. falciparum Dd2 parasites; assay: microbe, parasite or virus in culture; assay type: cell-based; conditions: Plasmodium falciparum
[20] = test system: Dd2 multidrug-resistant parental line; assay: Cross-resistance test, parental line; assay type: cell-based; conditions: Plasmodium falciparum
[21] = test system: parasites bearing PfPI4K mutation H1484Y; assay: Cross-resistance test, transgenic PI4K-H1484Y line; assay type: cell-based; conditions: Plasmodium falciparum
[22] = test system: parasites bearing PfPI4K mutation S1320L; assay: Cross-resistance test, transgenic PI4K-S1320L line; assay type: cell-based; conditions: Plasmodium falciparum
[23] = target: T1, PfPI4K (Plasmodium falciparum, UniProt Q8I406); assay: Chemoproteomic competition binding, immobilized MMV666845 beads
[24] = target: T1, PfPI4K; assay: Chemoproteomic competition binding, Kinobeads
[25] = target: PI4KB (Q9UBF8) (Homo sapiens, UniProt Q9UBF8); assay: Chemoproteomic pull-down in K562 cell extract; assay type: binding
Method in brief: (§1)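 They were incubated 1 h at 4°C with K562 extract (5 mg) preincubated with test compound or buffer. Eluates were alkylated, separated by SDS gel and quantified by isobaric mass tagging LC-MS/MS.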

[26] = target: PI4KA (P42356) (Homo sapiens, UniProt P42356); assay: Chemoproteomic pull-down in K562 cell extract; assay type: binding
Method in brief: as §1

[27] = target: ATM (Q13315) (Homo sapiens, UniProt Q13315); assay: Chemoproteomic pull-down in K562 cell extract; assay type: binding
Method in brief: as §1

[28] = target: TNIK (Q9UKE5) (Homo sapiens, UniProt Q9UKE5); assay: Chemoproteomic pull-down in K562 cell extract; assay type: binding
Method in brief: as §1

[29] = Allometric scaling to human pharmacokinetics and dose
[30] = rats; cited from earlier work
[31] = pH 6.5; cited from earlier work
[32] = in vivo; conditions: male (mice, rats), female (monkeys, dogs), Swiss outbred (mice), Sprague Dawley (rats), beagle (dogs), mouse, rat, dog, cynomolgus monkey, iv
[33] = test system: P. cynomolgi; assay: Radical cure study in P. cynomolgi-infected rhesus macaques; conditions: 20 mg/kg oral daily for 5 days, Cmax 5697 ng/ml
[34] = Plasmodium falciparum, read-out: IC50, gametocyte viability (luciferase)

Chain of PI4KA (P42356) (P42356 whole entry): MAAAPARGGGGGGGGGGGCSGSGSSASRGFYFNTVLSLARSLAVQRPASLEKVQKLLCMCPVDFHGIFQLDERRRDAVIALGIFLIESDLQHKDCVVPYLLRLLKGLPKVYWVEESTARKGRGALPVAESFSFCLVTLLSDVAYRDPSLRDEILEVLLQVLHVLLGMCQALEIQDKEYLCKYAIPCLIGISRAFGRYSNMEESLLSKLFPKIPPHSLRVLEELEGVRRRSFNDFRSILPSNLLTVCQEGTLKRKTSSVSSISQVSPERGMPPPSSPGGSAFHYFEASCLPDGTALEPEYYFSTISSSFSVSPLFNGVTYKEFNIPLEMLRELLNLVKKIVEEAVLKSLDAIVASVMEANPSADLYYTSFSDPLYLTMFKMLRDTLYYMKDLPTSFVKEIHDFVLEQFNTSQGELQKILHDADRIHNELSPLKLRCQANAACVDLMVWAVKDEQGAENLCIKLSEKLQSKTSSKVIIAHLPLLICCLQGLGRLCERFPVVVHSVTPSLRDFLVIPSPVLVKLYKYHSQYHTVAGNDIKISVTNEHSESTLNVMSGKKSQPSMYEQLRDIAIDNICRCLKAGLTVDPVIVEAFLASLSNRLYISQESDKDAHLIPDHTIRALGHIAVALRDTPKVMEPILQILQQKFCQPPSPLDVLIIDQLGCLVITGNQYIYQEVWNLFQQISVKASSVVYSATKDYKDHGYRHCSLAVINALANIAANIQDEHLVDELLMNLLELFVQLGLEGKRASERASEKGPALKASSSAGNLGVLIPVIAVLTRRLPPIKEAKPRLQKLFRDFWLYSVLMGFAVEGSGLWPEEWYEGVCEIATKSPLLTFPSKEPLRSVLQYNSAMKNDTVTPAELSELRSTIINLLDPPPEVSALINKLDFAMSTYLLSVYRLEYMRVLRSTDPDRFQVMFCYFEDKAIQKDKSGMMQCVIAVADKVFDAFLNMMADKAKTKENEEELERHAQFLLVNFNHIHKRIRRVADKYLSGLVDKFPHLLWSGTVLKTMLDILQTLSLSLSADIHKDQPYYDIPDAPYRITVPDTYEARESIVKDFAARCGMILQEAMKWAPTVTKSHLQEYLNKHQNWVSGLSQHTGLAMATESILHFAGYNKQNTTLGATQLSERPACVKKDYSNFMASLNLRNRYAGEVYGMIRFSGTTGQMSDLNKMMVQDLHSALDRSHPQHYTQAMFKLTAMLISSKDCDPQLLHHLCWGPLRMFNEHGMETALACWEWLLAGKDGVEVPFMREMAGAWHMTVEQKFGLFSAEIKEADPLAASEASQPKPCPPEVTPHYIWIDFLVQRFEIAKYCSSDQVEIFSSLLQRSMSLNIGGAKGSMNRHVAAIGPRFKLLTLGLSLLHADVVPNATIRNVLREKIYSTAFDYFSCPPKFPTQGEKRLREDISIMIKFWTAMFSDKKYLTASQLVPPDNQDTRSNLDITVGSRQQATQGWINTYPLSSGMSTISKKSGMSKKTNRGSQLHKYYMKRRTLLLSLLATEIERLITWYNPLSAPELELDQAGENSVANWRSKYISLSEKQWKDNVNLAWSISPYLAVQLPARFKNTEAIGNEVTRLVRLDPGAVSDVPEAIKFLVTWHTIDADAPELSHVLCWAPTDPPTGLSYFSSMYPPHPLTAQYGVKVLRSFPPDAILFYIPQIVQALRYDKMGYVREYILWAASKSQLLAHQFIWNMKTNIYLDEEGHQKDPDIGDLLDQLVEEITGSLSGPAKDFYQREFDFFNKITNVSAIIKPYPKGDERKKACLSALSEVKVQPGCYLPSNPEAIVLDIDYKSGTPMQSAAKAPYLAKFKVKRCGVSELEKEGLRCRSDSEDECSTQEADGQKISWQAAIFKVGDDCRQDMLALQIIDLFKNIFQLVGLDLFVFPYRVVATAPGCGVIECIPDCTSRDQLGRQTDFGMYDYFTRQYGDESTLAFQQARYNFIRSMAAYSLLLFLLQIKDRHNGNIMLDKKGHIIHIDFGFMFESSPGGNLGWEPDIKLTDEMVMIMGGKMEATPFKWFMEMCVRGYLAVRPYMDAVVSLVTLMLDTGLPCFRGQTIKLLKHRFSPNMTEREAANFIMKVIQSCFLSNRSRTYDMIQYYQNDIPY
Chain of ATM (Q13315) (Q13315 whole entry): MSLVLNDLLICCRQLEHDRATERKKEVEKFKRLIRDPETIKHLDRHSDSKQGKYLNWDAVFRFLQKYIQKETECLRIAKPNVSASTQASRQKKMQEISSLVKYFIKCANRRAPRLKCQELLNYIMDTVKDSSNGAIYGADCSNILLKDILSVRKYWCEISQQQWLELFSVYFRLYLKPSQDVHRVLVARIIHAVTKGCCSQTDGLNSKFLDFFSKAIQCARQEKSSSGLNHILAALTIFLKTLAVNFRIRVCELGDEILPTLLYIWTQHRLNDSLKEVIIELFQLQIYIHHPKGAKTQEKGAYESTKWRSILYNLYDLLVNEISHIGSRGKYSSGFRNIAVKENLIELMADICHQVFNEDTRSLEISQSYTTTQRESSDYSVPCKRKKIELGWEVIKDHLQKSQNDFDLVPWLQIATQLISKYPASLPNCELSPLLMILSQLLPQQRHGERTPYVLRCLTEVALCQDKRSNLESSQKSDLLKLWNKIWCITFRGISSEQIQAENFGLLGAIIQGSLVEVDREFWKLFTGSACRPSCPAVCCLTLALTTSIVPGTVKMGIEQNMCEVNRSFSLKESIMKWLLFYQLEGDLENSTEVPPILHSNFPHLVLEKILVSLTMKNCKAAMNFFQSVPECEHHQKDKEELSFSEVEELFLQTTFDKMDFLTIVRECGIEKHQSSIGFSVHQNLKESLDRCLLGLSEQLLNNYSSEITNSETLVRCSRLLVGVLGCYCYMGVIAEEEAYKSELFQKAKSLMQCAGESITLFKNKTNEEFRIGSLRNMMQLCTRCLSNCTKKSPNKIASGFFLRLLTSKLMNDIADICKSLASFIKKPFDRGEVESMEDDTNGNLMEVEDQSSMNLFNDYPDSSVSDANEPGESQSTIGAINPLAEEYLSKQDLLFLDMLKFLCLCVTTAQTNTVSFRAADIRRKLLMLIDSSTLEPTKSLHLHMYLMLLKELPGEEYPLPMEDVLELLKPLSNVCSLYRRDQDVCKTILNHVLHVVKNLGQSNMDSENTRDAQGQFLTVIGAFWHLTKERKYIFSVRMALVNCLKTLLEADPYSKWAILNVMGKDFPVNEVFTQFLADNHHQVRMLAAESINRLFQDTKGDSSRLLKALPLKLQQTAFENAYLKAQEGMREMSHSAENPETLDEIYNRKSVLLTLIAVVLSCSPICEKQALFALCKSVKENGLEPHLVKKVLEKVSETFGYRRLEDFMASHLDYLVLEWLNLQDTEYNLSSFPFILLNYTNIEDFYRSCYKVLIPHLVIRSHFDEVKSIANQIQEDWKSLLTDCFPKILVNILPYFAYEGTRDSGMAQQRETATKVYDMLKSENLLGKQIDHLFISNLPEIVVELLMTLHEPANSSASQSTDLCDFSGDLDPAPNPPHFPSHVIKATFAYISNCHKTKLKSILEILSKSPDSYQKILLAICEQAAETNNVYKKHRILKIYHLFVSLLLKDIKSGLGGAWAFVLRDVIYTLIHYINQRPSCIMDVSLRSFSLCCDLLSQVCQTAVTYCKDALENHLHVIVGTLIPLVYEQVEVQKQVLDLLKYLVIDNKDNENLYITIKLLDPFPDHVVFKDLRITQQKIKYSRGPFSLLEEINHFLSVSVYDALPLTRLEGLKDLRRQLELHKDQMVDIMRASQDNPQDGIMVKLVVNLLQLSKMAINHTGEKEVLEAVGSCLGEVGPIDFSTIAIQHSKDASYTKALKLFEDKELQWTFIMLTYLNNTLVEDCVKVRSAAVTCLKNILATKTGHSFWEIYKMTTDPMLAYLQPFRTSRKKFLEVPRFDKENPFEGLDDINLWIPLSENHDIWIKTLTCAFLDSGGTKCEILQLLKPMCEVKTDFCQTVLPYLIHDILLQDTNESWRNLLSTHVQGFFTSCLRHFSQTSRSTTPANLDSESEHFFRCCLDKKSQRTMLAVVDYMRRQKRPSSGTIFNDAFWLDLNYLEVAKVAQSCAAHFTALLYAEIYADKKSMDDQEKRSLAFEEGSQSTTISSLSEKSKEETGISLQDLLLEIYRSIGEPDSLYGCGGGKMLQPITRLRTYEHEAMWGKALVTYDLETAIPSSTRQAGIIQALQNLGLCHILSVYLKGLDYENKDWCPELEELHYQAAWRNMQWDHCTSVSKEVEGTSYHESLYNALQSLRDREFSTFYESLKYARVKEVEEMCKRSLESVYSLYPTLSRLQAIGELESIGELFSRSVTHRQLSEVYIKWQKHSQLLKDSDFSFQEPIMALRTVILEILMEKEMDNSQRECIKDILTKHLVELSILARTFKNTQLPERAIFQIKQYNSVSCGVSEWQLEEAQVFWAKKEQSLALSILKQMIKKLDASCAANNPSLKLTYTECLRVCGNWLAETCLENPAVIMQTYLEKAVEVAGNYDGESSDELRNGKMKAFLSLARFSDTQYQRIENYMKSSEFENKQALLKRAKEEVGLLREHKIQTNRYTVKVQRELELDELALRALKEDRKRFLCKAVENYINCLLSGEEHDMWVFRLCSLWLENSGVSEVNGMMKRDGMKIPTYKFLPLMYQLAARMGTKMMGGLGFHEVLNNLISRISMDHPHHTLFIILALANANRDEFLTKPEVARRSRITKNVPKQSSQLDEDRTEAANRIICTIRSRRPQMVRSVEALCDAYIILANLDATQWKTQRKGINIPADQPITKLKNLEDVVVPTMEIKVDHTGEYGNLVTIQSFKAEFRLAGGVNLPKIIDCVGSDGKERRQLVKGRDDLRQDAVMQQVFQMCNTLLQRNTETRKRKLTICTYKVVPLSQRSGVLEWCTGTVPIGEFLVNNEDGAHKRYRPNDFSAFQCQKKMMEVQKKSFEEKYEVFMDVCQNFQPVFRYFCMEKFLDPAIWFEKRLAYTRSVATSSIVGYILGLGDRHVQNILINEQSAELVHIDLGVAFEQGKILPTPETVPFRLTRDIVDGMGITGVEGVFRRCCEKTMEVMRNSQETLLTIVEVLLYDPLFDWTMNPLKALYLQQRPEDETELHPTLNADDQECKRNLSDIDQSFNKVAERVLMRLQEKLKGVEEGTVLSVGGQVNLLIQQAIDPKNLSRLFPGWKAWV

Compound: CS(=O)(=O)c1ccc(-c2cnc(N)c(-c3ccc(C(F)(F)F)nc3)c2)cc1 [MMV390048]
IC90 [1]: 40 nM
lag phase [2]: 24 h
blood-stage specificity profile [3]: highest activity against the young schizont stage
ED50 ([4]; Plasmodium berghei, in Mus musculus, po, 72 h): 0.57 mg/kg
ED90 ([4]; four oral administrations (4, 24, 48, 72 hours after infection), measured at 96 hours): 1.1 mg/kg
in vivo parasite clearance rate ([4]; single oral dose 100 mg/kg): intermediate
ED90 at day 7 [5]: 0.57 mg/kg
parasitemia at the end of 4 days ([6]; dose of 1 mg/kg (highest predicted kill rate)): < 0.01%
MIC to inhibit growth ([6]; modeled blood concentration): 0.071 µg/mL (≈ 0.18 µM)
IC50 [7]: 285 nM
IC50 [8, 34]: 214 nM
clearance rate (slope) ([8]; stage I to III, at IC50 concentration over 3 days): −6.09
late-stage gametocytes killed faster than early-stage [9]: 2.5 times
IC50 [9, 34]: 140 nM
rate of onset of action ([9]; luciferase-expressing gametocytes): 24 h
clearance rate (slope) ([9]; stage IV and V, at IC50 concentration over 3 days): −15.49
IC50 [10]: 90 nM
IC50 [11]: 111 nM
inhibition at 1000 µM [12]: < 25%
Prepatency (±SEM) [13]: 6.8 days (±0.28)
liver-stage IC99 (in vitro) [14]: 90 nM
in vivo IC99 (estimated) ([14]; in vitro IC99 corrected for AlbuMAX binding and plasma protein binding): 353 ± 32 nM and 138 ± 13 ng/ml
Cmax [15]: 1980 ng/mL
half-life [15]: ~30 h
time plasma concentration above liver-stage IC99 ([16]; 20 mg/kg oral daily for 5 days): 15.8 days
Cmax ([16]; monkey, plasma, po, 20 mg/kg): 5700 ng/mL
time plasma concentration above blood-stage MIC ([16]; rhesus macaque (Macaca mulatta), in vivo): 20 days
serum albumin (AlbuMAX) binding [17]: 54%
fraction unbound ([17]; plasma, protein binding, used for MIC correction): 0.139
localization of parasitophorous vacuole membrane protein UIS4 [18]: mislocalization
IC50 ([19]; DD2): 16 nM
IC50 ([19]; DD2, read-out: IC50 of resistant clones): 70 to 90 nM
IC50 [20]: 22.7 nM
IC50 [21]: 62.8 nM
IC50 [22]: 57.7 nM
Kd [23]: 300 nM
effect of excess free compound on capture of P. falciparum PI4K by the beads ([23]; excess compound (10 µM for MMV390048)): competitively inhibited
Kd [24]: 100 nM
binding [25]: did not observe any binding
binding [26]: did not observe any binding
binding affinity [27]: low binding affinity
binding affinity [28]: low binding affinity
predicted elimination half-life in humans [29]: about 90 hours
predicted plasma clearance in humans [29]: 0.02 liter/hour per kg
predicted volume of distribution in humans [29]: 2.8 L/kg
absorption [30]: well absorbed
kinetic solubility [31]: not optimal
Vd [32]: 1.3 to 3 L/kg
clearance [32]: 0.6 to 6.5 mL/min/kg
observed toxicity [33]: without any observed toxicity

Compound: C[C@H]1[C@@H](O)O[C@@H]2O[C@@]3(C)CC[C@H]4[C@H](C)CC[C@@H]1[C@@]24OO3 [dihydroartemisinin, reference compound]
IC50 [7]: 12 nM

IC50 fold higher at 24-hour compared to 72-hour time point ([3]; unsynchronized culture): 7.8 fold
Compound: CCc1nc(N)nc(N)c1-c1ccc(Cl)cc1 [pyrimethamine, reference compound]
